Data reported in ChEMBL document CHEMBL4673227, “Development of Gleevec Analogues for Reducing Production of β-Amyloid Peptides through Shifting β-Cleavage of Amyloid Precursor Proteins” (J Med Chem, 2019).
The source made the active and inactive calls. The calls are words filed in the database; no cut-off is given here.

Key:
[1] = Drug level in C57BL/6J mouse brain at 50 mg/kg, ip measured after 4 hrs by LC-MS/MS analysis; format: ADME, organism-based; conditions: read-out: Drug uptake
Procedure, shortened: (§1)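 Mesylate salts in water ([…], 125 μL) given i.p. at 50 or 150 mg/kg to 8-week-old male C57BL/6J mice. Brain and plasma harvested 4 h post-dose and snap-frozen. Brain homogenized and extracted twice with ethanol, plasma extracted with acetonitrile, both with internal standard. Drug quantified by LC-MS/MS; n = 3 or 4.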

[2] = Toxicity in mouse N2a695 cells assessed as reduction in cell viability at 5 to 10 uM incubated for 5 hrs; format: cell-based; conditions: n2a695, 5 h, dose 5-10 µM
Procedure, shortened: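 N2a cells exposed to compounds at 10 μM for 5 h alongside the Aβ assay. Cell viability/density compared with DMSO control.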

[3] = Inhibition of beta secretase in mouse N2a695 cells assessed as reduction in A-beta 40 levels incubated for 5 hrs by ELISA; format: cell-based; conditions: N2a695, 5 h
Procedure, shortened: (§2)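 Mouse N2a695 cells (N2a overexpressing human APP695), grown in Opti-MEM/DMEM with 5% FBS and geneticin at 37 °C, 5% CO₂. Cells seeded overnight in 6-well plates, >95% confluent, then given fresh medium with compounds (2.5–10 μM, diluted from DMSO stocks) for 5 h. Secreted Aβ40/Aβ42 measured by ELISA or MSD ELISA against DMSO control; 2–3 experiments averaged.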

[4] = Inhibition of beta secretase in mouse N2a695 cells assessed as reduction in A-beta 42 levels incubated for 5 hrs by ELISA; format: cell-based; conditions: N2a695, 5 h; procedure, shortened: as §2
N2a695 [5] = test: Inhibition of beta secretase in mouse N2a695 cells assessed as reduction in A-beta 40 levels at 5 to 10 uM incubated for 5 hrs by ELISA; format: cell-based; conditions: dose 5-10 µM; procedure, shortened: as §2
N2a695 [6] = test: Inhibition of beta secretase in mouse N2a695 cells assessed as reduction in A-beta 42 levels at 5 to 10 uM incubated for 5 hrs by ELISA; format: cell-based; conditions: dose 5-10 µM; procedure, shortened: as §2
N2a695 [7] = test: Inhibition of beta secretase in mouse N2a695 cells assessed as reduction in A-beta 42 levels at 10 uM incubated for 5 hrs by ELISA; format: cell-based; procedure, shortened: as §2
[8] = Stability in human liver microsomes assessed as parent compound remaining level at 1 uM after 1 hrs by HPLC-MS/MS analysis; format: ADME, Microsome; conditions: read-out: Stabilty
[9] = Stability in human liver microsomes assessed as parent compound remaining level at 10 uM after 1 hrs by HPLC-MS/MS analysis; format: ADME, Microsome; conditions: read-out: Stabilty
[10] = Stability in mouse liver microsomes assessed as parent compound remaining level at 10 uM after 1 hrs by HPLC-MS/MS analysis; format: ADME, Microsome; conditions: read-out: Stabilty
[11] = Stability in mouse liver microsomes assessed as parent compound remaining level at 1 uM after 1 hrs by HPLC-MS/MS analysis; format: ADME, Microsome; conditions: read-out: Stabilty
[12] = Stability in human liver microsomes assessed as parent compound remaining level at 10 uM after 0.5 hrs by HPLC-MS/MS analysis; format: ADME, Microsome; conditions: read-out: Stabilty
[13] = Stability in human liver microsomes assessed as parent compound remaining level at 1 uM after 0.5 hrs by HPLC-MS/MS analysis; format: ADME, Microsome; conditions: read-out: Stabilty
[14] = Stability in mouse liver microsomes assessed as parent compound remaining level at 10 uM after 0.5 hrs by HPLC-MS/MS analysis; format: ADME, Microsome; conditions: read-out: Stabilty
[15] = Stability in mouse liver microsomes assessed as parent compound remaining level at 1 uM after 0.5 hrs by HPLC-MS/MS analysis; format: ADME, Microsome; conditions: read-out: Stabilty
[16] = Drug level in C57BL/6J mouse plasma at 50 mg/kg, ip measured after 4 hrs by LC-MS/MS analysis; format: ADME, organism-based; procedure, shortened: as §1
N2a695 [17] = test: Inhibition of beta secretase in mouse N2a695 cells assessed as reduction in A-beta 40 levels at 5 uM treated 1 hr after BACE IV treatment and further incubated for 5 hrs by ELISA; format: cell-based
Procedure, shortened: (§3)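 N2a695 cells pretreated with BACE IV for 1 h, then treated with compound plus BACE IV for 5 h. Secreted Aβ40 and Aβ42 measured by ELISA.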

N2a695 [18] = test: Inhibition of beta secretase in mouse N2a695 cells assessed as reduction in A-beta 42 levels at 5 uM treated 1 hr after BACE IV treatment and further incubated for 5 hrs by ELISA; format: cell-based; procedure, shortened: as §3
Mus musculus [19] = test: Inhibition of FA-soluble A-beta-40 levels in 2xTg AD mouse model at 100 mg/kg, po BID for 4 days and once daily on day 5 by ELISA; format: functional, organism-based; conditions: time 5.0 day
Procedure, shortened: (§4)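 2xTg AD females (APP Swedish/PS1ΔE9), 5 months old, n = 7 per group. 2a-mesylate 20 mg/mL in water with 0.1% methylcellulose, 100 mg/kg by gavage, or vehicle, twice daily 8 h apart for 4 days, then once on day 5. Euthanized 4 h after last dose. Left hemisphere homogenized in 1% Triton X-100 TBS (pH 7.4), then insoluble Aβ extracted with 70% formic acid and measured by ELISA.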

Mus musculus [20] = test: Inhibition of FA-soluble A-beta-42 levels in 2xTg AD mouse model at 100 mg/kg, po BID for 4 days and once daily on day 5 by ELISA; format: functional, organism-based; procedure, shortened: as §4
[21] = Toxicity in mouse up to 150 mg/kg, po QD for 5 days; format: organism-based; conditions: in vivo, 120 h, time 5 day
Procedure, shortened: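 Wild-type mice given the compound by oral gavage, increasing amounts up to 150 mg/kg once daily for 5 days. Animals observed for signs of toxicity.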

N2a [22] = test: Inhibition of gamma secretase in mouse N2a cells expressing APP-C99 assessed as reduction of A-beta42 levels at 10 uM incubated for 5 hrs by MSD-ELISA relative to control; format: cell-based
Procedure, shortened: (§5)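 N2a cells transfected with plasmids for full-length APP695 or APP-C99. After 48 h, fresh medium with compounds (10 μM) added for 5 h. Supernatant Aβ40, Aβ42, sAPPα and sAPPβ measured by MSD ELISA against DMSO; BACE IV (2 μM) and DAPT (1 μM) run alongside.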

N2a [23] = test: Inhibition of gamma secretase in mouse N2a cells expressing APP-C99 assessed as reduction of A-beta40 levels at 10 uM incubated for 5 hrs by MSD-ELISA relative to control; format: cell-based; procedure, shortened: as §5
[24] = Drug level in C57BL/6J mouse plasma at 150 mg/kg, ip measured after 4 hrs by LC-MS/MS analysis; format: ADME, organism-based; procedure, shortened: as §1
[25] = Drug level in C57BL/6J mouse brain at 150 mg/kg, ip measured after 4 hrs by LC-MS/MS analysis; format: ADME, organism-based; conditions: read-out: Drug uptake; procedure, shortened: as §1
[26] = Drug level in brain of wild-type mouse at 50 mg/kg, po after 6 hrs by LC-MS/MS analysis; conditions: in vivo
[27] = Drug level in brain of wild-type mouse at 50 mg/kg, po after 12 hrs by LC-MS/MS analysis; conditions: in vivo
[28] = Drug level in plasma of wild-type mouse at 50 mg/kg, po after 24 hrs by LC-MS/MS analysis; conditions: in vivo
[29] = Drug level in plasma of wild-type mouse at 50 mg/kg, po after 12 hrs by LC-MS/MS analysis; conditions: in vivo
N2a [30] = test: Inhibition of gamma secretase in mouse N2a cells expressing FL APP695 assessed as reduction of A-beta levels at 1 uM incubated for 5 hrs by MSD-ELISA; format: cell-based
N2a [31] = test: Inhibition of beta secretase in mouse N2a cells expressing FL APP695 assessed as reduction of A-beta levels at 2 uM incubated for 5 hrs by MSD-ELISA

Compound | concentration at 4 h [1] [ng/g] | Activity [2] | IC50 [3] [µM] | IC50 [4] [µM] | inhibition (N2a695 [5]) | inhibition (N2a695 [6]) | concentration at 4 h [16] [nM] | other results
Cc1ccc(NC(=O)c2ccc(C3CCN(C)CC3)cc2)cc1Nc1nccc(-c2cccnc2)n1 | 127 | Non-Toxic | > 5 | > 5 | Active | Active |  | 
Cc1ccc(NC(=O)c2ccc(CCN)cc2)cc1Nc1nccc(-c2cccnc2)n1 |  |  |  |  |  |  |  | inhibition (N2a695 [7]): Active
CS(=O)(=O)O.Cc1ccc(NC(=O)c2ccc(CN3CCN(C)CC3)cc2)cc1Nc1nccc(-c2cccnc2)n1 [IMATINIB MESYLATE] | < 1 |  |  |  |  |  | 100 | remaining at 1 h, 1 µM [8]: 15.9%; remaining at 1 h, 10 µM [9]: 66.4%; remaining at 1 h, 10 µM [10]: 5.1%; remaining at 1 h, 1 µM [11]: 1.7%; remaining at 0.5 h, 10 µM [12]: 95.4%; remaining at 0.5 h, 1 µM [13]: 40.4%; remaining at 0.5 h, 10 µM [14]: 22.5%; remaining at 0.5 h, 1 µM [15]: 7.3%
Cc1ccc(NC(=O)c2ccc(CCN(C)C)cc2)cc1Nc1nccc(-c2cccnc2)n1 [listing 1 of 2 here] |  |  |  |  | Active | Active |  | inhibition (N2a695 [17]): Active; inhibition (N2a695 [18]): Active; inhibition (Mus musculus [19]): Active; inhibition (Mus musculus [20]): Active
Cc1ccc(NC(=O)c2ccc(CCN(C)C)cc2)cc1Nc1nccc(-c2cccnc2)n1 [listing 2 of 2 here] | 27 | Non-Toxic | > 5 | > 5 |  |  | 2500 | Activity [21]: Non-Toxic; remaining at 1 h, 1 µM [8]: 29.2%; remaining at 1 h, 10 µM [9]: 56.5%; remaining at 1 h, 10 µM [10]: 2.3%; remaining at 1 h, 1 µM [11]: 1.3%; remaining at 0.5 h, 10 µM [12]: 77.1%; remaining at 0.5 h, 1 µM [13]: 61.9%; remaining at 0.5 h, 10 µM [14]: 15.1%; remaining at 0.5 h, 1 µM [15]: 7.9%
Cc1ccc(NC(=O)c2ccc(C3CCCN(C)C3)cc2)cc1Nc1nccc(-c2cccnc2)n1 (configuration not stated) | 39 | Non-Toxic | > 5 | > 5 | Active | Active | 2300 | 
CNCCc1ccc(C(=O)Nc2ccc(C)c(Nc3nccc(-c4cccnc4)n3)c2)cc1 |  |  |  |  |  |  |  | inhibition (N2a695 [7]): Active
Cc1ccc(NC(=O)c2ccc(CCN(C)C)cc2C(F)(F)F)cc1Nc1nccc(-c2cccnc2)n1 |  | Non-Toxic | > 5 | > 5 | Active | Active |  | inhibition (N2a [22]): 25%; inhibition (N2a [23]): 25%; concentration at 4 h [24]: 11600 nM; concentration at 4 h [25]: 60 ng/g
CS(=O)(=O)O.Cc1ccc(NC(=O)c2ccc(CCN(C)C)cc2)cc1Nc1nccc(-c2cccnc2)n1 |  |  |  |  |  |  |  | Drug uptake [26]: Active; Drug uptake [27]: Not Active; Drug uptake [28]: Not Active; Drug uptake [29]: Active
Cc1ccc(NC(=O)c2ccc(N3CCN(C)CC3)cc2)cc1Nc1nccc(-c2cccnc2)n1 | 21 | Non-Toxic | > 5 | > 5 | Active | Active | 1000 | 
C[C@H](NC(=O)Cc1cc(F)cc(F)c1)C(=O)N[C@H](C(=O)OC(C)(C)C)c1ccccc1 |  |  |  |  |  |  |  | inhibition (N2a [30]): Active; inhibition (N2a [31]): Active
